In brackets after ≈: the same amount, converted by molar mass.
Assays:
Staphylococcus aureus = assay: Antibacterial activity against Staphylococcus aureus NCIM 2079 after 24 hrs by NCCLS agar well diffusion method; format: functional; settings: NCIM 2079, 24 h
Method in brief: (§1)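 Nutrient agar seeded with 0.1 mL bacterial suspension (10⁵ CFU/mL in 0.85% saline). 6 mm wells filled with 0.1 mL compound. Plates in triplicate, 37 ± 0.5 °C for 24 h. MIC = lowest concentration giving complete growth inhibition.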

Penicillium chrysogenum = assay: Antifungal activity against Penicillium chrysogenum NCIM 738 after 48 hrs by NCCLS agar well diffusion method; format: functional; settings: NCIM 738, 48 h
Method in brief: (§2)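 Spore suspensions in sterile distilled water adjusted to 10⁶ CFU/mL, 0.1 mL spread on potato-dextrose agar. 6 mm wells received 0.1 mL compound in 1% DMSO (final 16–512 µg/mL). Controls: 1% DMSO and ketoconazole (16 µg/mL). Triplicate plates, 48 h at 28 ± 0.2 °C. MIC = lowest concentration completely inhibiting growth.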

Rattus norvegicus [1] = assay: Antihyperglycemic activity in streptozotocin-induced type 2 diabetic Wistar albino rat assessed as reduction in plasma glucose level at 30 mg/kg, po by glucometer; format: functional
Method in brief: (§3)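 Wistar albino rats of either sex, 150–200 g, fasted 16 h. Diabetes induced by nicotinamide 150 mg/kg, then STZ 65 mg/kg in citrate buffer pH 4.5. Glucose confirmed after 48 h. Groups of six. Oral dosing as 0.25% sodium CMC suspension at 10, 30 or 50 mg/kg. Rosiglitazone was the reference. Retro-orbital plasma glucose measured by glucometer before dosing and at 1, 2, 4, 6, 8, 12 and 24 h. Results as mean ± SEM, compared by ANOVA, t-test and Dunnett's test.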

Bacillus pumilus = assay: Antibacterial activity against Bacillus pumilus NCIM 2327 after 24 hrs by NCCLS agar well diffusion method; format: functional; settings: NCIM 2327, 24 h; method in brief: as §1
Candida albicans = assay: Antifungal activity against Candida albicans NCIM 3102 after 48 hrs by NCCLS agar well diffusion method; format: functional; settings: NCIM 3102, 48 h; method in brief: as §2
Aspergillus niger = assay: Antifungal activity against Aspergillus niger NCIM 548 after 48 hrs by NCCLS agar well diffusion method; format: functional; settings: NCIM 548, 48 h; method in brief: as §2
Rattus norvegicus [2] = assay: Antihyperglycemic activity in streptozotocin-induced type 2 diabetic Wistar albino rat assessed as reduction in plasma glucose level at 10 mg/kg, po by glucometer; format: functional; method in brief: as §3
Rattus norvegicus [3] = assay: Antihyperglycemic activity in streptozotocin-induced type 2 diabetic Wistar albino rat assessed as reduction in plasma glucose level at 50 mg/kg, po by glucometer; format: functional; method in brief: as §3
Rattus norvegicus [4] = assay: Antihyperglycemic activity in po dosed streptozotocin-induced type 2 diabetic Wistar albino rat assessed as reduction in plasma glucose level by glucometer; format: functional, organism-based; method in brief: as §3
Artemia salina = assay: Cytotoxicity in brine shrimps larvae assessed as mortality after 24 hrs; format: functional; settings: read-out: ED50 (the source's name)
Method in brief: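 Artemia salina nauplii hatched 38 h under constant aeration in sterile brine (sea salt 38 g/L, pH 8.5 with 1 N NaOH). Ten nauplii per vial were exposed to a range of compound concentrations at 37 °C for 24 h under incandescent light, alongside vehicle-treated controls. Survivors were counted, % lethality was taken from mean survivors versus control, and ED50 came from probit analysis.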

Aspergillus oryzae = assay: Antifungal activity against Aspergillus oryzae NCIM 643 after 48 hrs by NCCLS agar well diffusion method; format: functional; settings: NCIM 643, 48 h; method in brief: as §2
Pseudomonas aeruginosa = assay: Antibacterial activity against Pseudomonas aeruginosa NCIM 2036 after 24 hrs by NCCLS agar well diffusion method; format: functional; settings: NCIM 2036, 24 h; method in brief: as §1
Klebsiella pneumoniae = assay: Antibacterial activity against Klebsiella pneumoniae NCIM 5082 after 24 hrs by NCCLS agar well diffusion method; format: functional; settings: NCIM 5082, 24 h; method in brief: as §1
Escherichia coli = assay: Antibacterial activity against Escherichia coli NCIM 2065 after 24 hrs by NCCLS agar well diffusion method; format: functional; settings: NCIM 2065, 24 h; method in brief: as §1
[5] = Toxicity in mouse assessed as changes in vital functions; format: organism-based; settings: in vivo
Micrococcus luteus = assay: Antibacterial activity against Micrococcus luteus NCIM 2155 after 24 hrs by NCCLS agar well diffusion method; format: functional; settings: NCIM 2155, 24 h; method in brief: as §1
Bacillus subtilis = assay: Antibacterial activity against Bacillus subtilis NCIM 2063 after 24 hrs by NCCLS agar well diffusion method; format: functional; settings: NCIM 2063, 24 h; method in brief: as §1
Proteus vulgaris = assay: Antibacterial activity against Proteus vulgaris NCIM 2813 after 24 hrs by NCCLS agar well diffusion method; format: functional; settings: NCIM 2813, 24 h; method in brief: as §1

| SMILES | MIC (Staphylococcus aureus) [µg/mL] | MIC (Penicillium chrysogenum) [µg/mL] | Activity (Rattus norvegicus [1]) [mg/dL] | MIC (Bacillus pumilus) [µg/mL] | MIC (Candida albicans) [µg/mL] | MIC (Aspergillus niger) [µg/mL] | Activity (Rattus norvegicus [2]) [mg/dL] | Activity (Rattus norvegicus [3]) [mg/dL] | Activity (Rattus norvegicus [4]) | EC50 (Artemia salina) [µg/mL] | MIC (Aspergillus oryzae) [µg/mL] | MIC (Pseudomonas aeruginosa) [µg/mL] | MIC (Klebsiella pneumoniae) [µg/mL] | MIC (Escherichia coli) [µg/mL] | MTD [5] [mg/kg] | MIC (Micrococcus luteus) [µg/mL] | MIC (Bacillus subtilis) [µg/mL] | MIC (Proteus vulgaris) [µg/mL] |
| --- | --- | --- | --- | --- | --- | --- | --- | --- | --- | --- | --- | --- | --- | --- | --- | --- | --- | --- |
| O=C1NC(=O)/C(=C/c2ccc(/C=C/C(=O)c3cccnc3)cc2)S1 | 128 (≈ 381 µM) | 256 (≈ 761 µM) | 27.86 | 128 (≈ 381 µM) | 128 (≈ 381 µM) | 256 (≈ 761 µM) | 19.04 | 31.81 | Dose-dependent effect | 31.4 (≈ 93.4 µM) | 128 (≈ 381 µM) | 128 (≈ 381 µM) | 128 (≈ 381 µM) | 128 (≈ 381 µM) | 2000 | 128 (≈ 381 µM) | 128 (≈ 381 µM) | 256 (≈ 761 µM) |
| O=C1NC(=O)/C(=C/c2ccc(/C=C/C(=O)c3ccc(O)cc3O)cc2)S1 | 256 (≈ 697 µM) | 256 (≈ 697 µM) | 33.72 | 256 (≈ 697 µM) | 256 (≈ 697 µM) | 256 (≈ 697 µM) | 26.86 | 41.67 | Dose-dependent effect | 49.2 (≈ 134 µM) | 256 (≈ 697 µM) | 256 (≈ 697 µM) | 256 (≈ 697 µM) | 256 (≈ 697 µM) | 2000 | 512 (≈ 1390 µM) | 256 (≈ 697 µM) | 256 (≈ 697 µM) |
| O=C1NC(=O)/C(=C/c2ccc(/C=C/C(=O)c3ccc([N+](=O)[O-])cc3)cc2)S1 | 512 (≈ 1350 µM) | 256 (≈ 673 µM) | 16.74 | 512 (≈ 1350 µM) | 256 (≈ 673 µM) | 512 (≈ 1350 µM) | 13.63 | 22.73 | Dose-dependent effect | 49.3 (≈ 130 µM) | 512 (≈ 1350 µM) | 256 (≈ 673 µM) | 512 (≈ 1350 µM) | 512 (≈ 1350 µM) | 2000 | 512 (≈ 1350 µM) | 256 (≈ 673 µM) | 512 (≈ 1350 µM) |
| CC(=O)N1CCN(c2ccc(OCC3COC(Cn4ccnc4)(c4ccc(Cl)cc4Cl)O3)cc2)CC1 (stereo not given) [KETOCONAZOLE] | – | 16 (≈ 30.1 µM) | – | – | 16 (≈ 30.1 µM) | 16 (≈ 30.1 µM) | – | – | – | – | 16 (≈ 30.1 µM) | – | – | – | – | – | – | – |
| COc1cc([C@@H]2c3cc4c(cc3[C@H](O)[C@H]3COC(=O)[C@H]23)OCO4)cc(OC)c1OC [PODOFILOX] | – | – | – | – | – | – | – | – | – | 3.61 (≈ 8.71 µM) | – | – | – | – | – | – | – | – |
| O=C1NC(=O)/C(=C/c2ccc(/C=C/C(=O)c3ccccc3O)cc2)S1 | 256 (≈ 729 µM) | 512 (≈ 1460 µM) | – | 512 (≈ 1460 µM) | 512 (≈ 1460 µM) | 512 (≈ 1460 µM) | – | 14.44 | Dose-dependent effect | 41.4 (≈ 118 µM) | 512 (≈ 1460 µM) | 256 (≈ 729 µM) | 512 (≈ 1460 µM) | 256 (≈ 729 µM) | 2000 | 512 (≈ 1460 µM) | 512 (≈ 1460 µM) | 512 (≈ 1460 µM) |
| CN(CCOc1ccc(CC2SC(=O)NC2=O)cc1)c1ccccn1 (stereo not given) [ROSIGLITAZONE] | – | – | 14.83 | – | – | – | 38.57 | 12.74 | – | – | – | – | – | – | – | – | – | – |
| O=C1NC(=O)/C(=C/c2ccc(/C=C/C(=O)c3ccccc3)cc2)S1 | 512 (≈ 1530 µM) | 512 (≈ 1530 µM) | 11.51 | 256 (≈ 763 µM) | 512 (≈ 1530 µM) | 512 (≈ 1530 µM) | – | 15.61 | Dose-dependent effect | 44.7 (≈ 133 µM) | 512 (≈ 1530 µM) | 256 (≈ 763 µM) | 512 (≈ 1530 µM) | 256 (≈ 763 µM) | 2000 | 512 (≈ 1530 µM) | 256 (≈ 763 µM) | 512 (≈ 1530 µM) |

Source: ChEMBL document CHEMBL2151038, “Synthesis, characterization and biological evaluation of some novel 2,4-thiazolidinediones as potential cytotoxic, antimicrobial and antihyperglycemic agents” (Bioorg Med Chem Lett, 2012)
